ChEMBL document CHEMBL5674890, “Selective inhibition of CBP/p300 HAT by A-485 results in suppression of lipogenesis and hepatic gluconeogenesis” (Cell Death Dis, 2020)
Active and inactive are the calls of the source. The calls are words filed in the database; no cut-off is given here.

Tests used:
Mus musculus [1] = assay: Anti-obesity activity in 16 hrs fasted C57BL/6 mouse supplemented with normal chow diet assessed as decrease in fasting blood glucose at 20 mg/kg/day, ip administered for 1 week; format: functional, organism-based; settings: time 1.0 weeks
How it was run: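 8-week-old male C57BL/6 mice on normal chow, ip 20 mg·kg−1·day−1 for 7 days. Blood glucose measured randomly fed or after 6 h or 16 h fasting, as the line states. Mean ± SEM, n = 5–9.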

Mus musculus [2] = assay: Inhibition of lipogenesis in C57BL/6 mouse supplemented with high-fat diet assessed as decrease in weight of inguinal white adipose tissue (iWAT) at 20 mg/kg/day, ip administered for 1 week; format: functional, organism-based; settings: time 1.0 weeks
How it was run: (§1)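 Male C57BL/6 mice were fed high-fat diet for 14 weeks from 5 weeks of age, then injected ip with 20 mg·kg−1·day−1 for 7 days or given vehicle. Epididymal and inguinal WAT were weighed, examined by H&E, and analysed. Transcripts were measured by Trizol/SYBR Green RT-qPCR; proteins by western blot. n = 5–9; mean ± SEM.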

Mus musculus [3] = assay: Inhibition of lipogenesis in C57BL/6 mouse supplemented with high-fat diet assessed as decrease in gross size of WAT at 20 mg/kg/day, ip administered for 1 week; format: functional, organism-based; settings: time 1.0 weeks; how it was run: as §1
Mus musculus [4] = assay: Inhibition of lipogenesis in C57BL/6 mouse supplemented with high-fat diet assessed as decrease in FASN mRNA expression at 20 mg/kg/day, ip administered for 1 week measured by RT-qPCR assay; format: functional, organism-based; settings: time 1.0 weeks; how it was run: as §1
Mus musculus [5] = assay: Inhibition of lipogenesis in C57BL/6 mouse supplemented with normal chow diet assessed as decrease in FAS protein expression at 20 mg/kg/day, ip administered for 1 week measured by western blot analysis; format: functional, organism-based; settings: time 1.0 weeks
How it was run: (§2)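 Eight-week-old male C57BL/6 mice on normal chow were given 20 mg·kg−1·day−1 ip daily for 7 days or vehicle. Epididymal WAT was collected. Lipogenic, adipogenic and fatty-acid-oxidation transcripts were quantified by Trizol extraction and SYBR Green RT-qPCR. FAS, ACC, PPARγ and C/EBPα protein were assessed by western blot. n = 5–9; mean ± SEM.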

Mus musculus [6] = assay: Inhibition of lipogenesis in C57BL/6 mouse supplemented with normal chow diet assessed as effect on MCAD mRNA expression at 20 mg/kg/day, ip administered for 1 week measured by RT-qPCR assay; format: functional, organism-based; settings: time 1.0 weeks; how it was run: as §2
Mus musculus [7] = assay: Inhibition of lipogenesis in C57BL/6 mouse supplemented with normal chow diet assessed as decrease in LPL mRNA expression at 20 mg/kg/day, ip administered for 1 week measured measured by RT-qPCR assay; format: functional, organism-based; settings: time 1.0 weeks; how it was run: as §2
Mus musculus [8] = assay: Inhibition of lipogenesis in C57BL/6 mouse supplemented with high-fat diet assessed as decrease in C/EBPalpha mRNA expression at 20 mg/kg/day, ip administered for 1 week measured measured by RT-qPCR assay; format: functional, organism-based; settings: time 1.0 weeks; how it was run: as §1
Mus musculus [9] = assay: Inhibition of lipogenesis in C57BL/6 mouse supplemented with normal chow diet assessed as decrease in PPARgamma mRNA expression at 20 mg/kg/day, ip administered for 1 week measured measured by RT-qPCR assay; format: functional, organism-based; settings: time 1.0 weeks; how it was run: as §2
Mus musculus [10] = assay: Inhibition of lipogenesis in C57BL/6 mouse supplemented with normal chow diet assessed as decrease in C/EBPalpha protein expression at 20 mg/kg/day, ip administered for 1 week measured measured by western blot analysis; format: functional, organism-based; settings: time 1.0 weeks; how it was run: as §2
Adipocyte [11] = assay: Inhibition of lipogenesis in mouse adipocytes isolated stromal vascular cells assessed as decrease in SREBP-1c mRNA expression measured after 24 hrs by RT-qPCR assay; format: functional, cell-based
How it was run: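 Stromal vascular cells from inguinal WAT of C57BL/6 mice, grown in DMEM/F12 + 10% FBS at 37 °C, 10% CO2. At confluence, induced 48 h with 5 μg/ml insulin, 1 μM dexamethasone, 0.5 mM isobutylmethylxanthine, then 6 days in 5 μg/ml insulin; fully differentiated day 8. Mature adipocytes exposed to inhibitor 24 h. Total RNA by Trizol, SYBR Green RT-qPCR; protein by western blot.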

Adipocyte [12] = assay: Inhibition of lipogenesis in mouse adipocytes isolated stromal vascular cells assessed as decrease in ACC protein expression measured after 24 hrs by western blot analysis; format: functional, cell-based
Adipocyte [13] = assay: Inhibition of lipogenesis in mouse adipocytes isolated stromal vascular cells assessed as decrease in PPARgamma protein expression measured after 24 hrs by western blot analysis; format: functional, cell-based
Mus musculus [14] = assay: Inhibition of hepatic lipogenesis in C57BL/6 mouse supplemented with high fat diet assessed as decrease in triglyceride level at 20 mg/kg/day, ip administered for 1 week; format: functional, organism-based; settings: time 1.0 weeks
How it was run: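 Male C57BL/6 mice received ip A-485 at 20 mg·kg−1·day−1 for 7 days, versus vehicle. NCD mice were 8 weeks old. HFD mice had been on high-fat diet for 14 weeks from 5 weeks of age. Liver triglyceride and total cholesterol content was determined. n = 5–9; mean ± SEM.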

Hepatocyte [15] = assay: Inhibition of lipogenesis in mouse primary hepatocytes assessed as increase in CPT1alpha mRNA expression at 3 uM in presence of 100 nM insulin and 5 to 25 mM glucose measured after 18 hrs by RT-qPCR assay; format: functional, cell-based
How it was run: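 Primary hepatocytes isolated from C57BL/6 mice by two-step perfusion. Cells incubated 18 h with 3 μM inhibitor, with 0 or 100 nM insulin and 5 or 25 mM glucose. Transcripts quantified by SYBR Green RT-qPCR after Trizol RNA extraction; proteins by western blot of lysates. Mean ± SEM.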

Hepatocyte [16] = assay: Inhibition of glucogenesis in mouse primary hepatocytes stimulated with 100 uM 8-Br-cAMP assessed as decrease in PEPCK mRNA expression at 3 uM in presence of cAMP measured after 8 hrs by RT-qPCR assay; format: functional, cell-based
How it was run: (§3)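 Primary mouse hepatocytes treated with 3 μM compound and 100 μM 8-Br-cAMP for 8 h. Trizol RNA, SYBR Green RT-qPCR of the named transcript. Mean ± SEM, three independent experiments.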

HepG2 = assay: Inhibition of glucogenesis in human HepG2 cells stimulated with 8-Br-cAMP at 3 uM assessed as effect on increased CRE luciferase activity; format: functional, cell-based
How it was run: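 HepG2 cells treated with 3 μM compound; CRE reporter activity measured. Mean ± SEM, three independent experiments.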

Hepatocyte [17] = assay: Inhibition of glucogenesis in mouse primary hepatocytes stimulated with 100 uM 8-Br-cAMP assessed as effect on FOXO1 mRNA expression at 3 uM measured after 8 hrs by RT-qPCR assay; format: functional, cell-based; how it was run: as §3
Mus musculus [18] = species: Mus musculus; assay: Inhibition of glucogenesis in mouse assessed as decrease in occupancy of G6Pc promoter with FOXO1 in liver measured by ChIP-qPCR analysis; format: functional, organism-based
How it was run: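 Livers from mice dosed ip at 20 mg·kg−1·day−1 for 7 days. Tissue crosslinked in 1% formaldehyde, lysed, sonicated to 200–1000 bp chromatin, immunoprecipitated with anti-FOXO1 or IgG. G6Pc promoter quantified by qPCR.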

[19] = molecular target: CREB-binding protein/Histone acetyltransferase p300 (Homo sapiens) (UniProt Q09472+Q92793); assay: Inhibition of CBP/p300 in mouse primary hepatocytes stimulated with 100 uM 8-Br-cAMP assessed as decrease in half-life of endogenous FOXO1 at 3 uM in presence of 10 ug/ml cycloheximide; format: cell-based; settings: Primary hepatocyte
Sequence of CREB-binding protein/Histone acetyltransferase p300 (Homo sapiens) (Q09472 whole entry, looked up): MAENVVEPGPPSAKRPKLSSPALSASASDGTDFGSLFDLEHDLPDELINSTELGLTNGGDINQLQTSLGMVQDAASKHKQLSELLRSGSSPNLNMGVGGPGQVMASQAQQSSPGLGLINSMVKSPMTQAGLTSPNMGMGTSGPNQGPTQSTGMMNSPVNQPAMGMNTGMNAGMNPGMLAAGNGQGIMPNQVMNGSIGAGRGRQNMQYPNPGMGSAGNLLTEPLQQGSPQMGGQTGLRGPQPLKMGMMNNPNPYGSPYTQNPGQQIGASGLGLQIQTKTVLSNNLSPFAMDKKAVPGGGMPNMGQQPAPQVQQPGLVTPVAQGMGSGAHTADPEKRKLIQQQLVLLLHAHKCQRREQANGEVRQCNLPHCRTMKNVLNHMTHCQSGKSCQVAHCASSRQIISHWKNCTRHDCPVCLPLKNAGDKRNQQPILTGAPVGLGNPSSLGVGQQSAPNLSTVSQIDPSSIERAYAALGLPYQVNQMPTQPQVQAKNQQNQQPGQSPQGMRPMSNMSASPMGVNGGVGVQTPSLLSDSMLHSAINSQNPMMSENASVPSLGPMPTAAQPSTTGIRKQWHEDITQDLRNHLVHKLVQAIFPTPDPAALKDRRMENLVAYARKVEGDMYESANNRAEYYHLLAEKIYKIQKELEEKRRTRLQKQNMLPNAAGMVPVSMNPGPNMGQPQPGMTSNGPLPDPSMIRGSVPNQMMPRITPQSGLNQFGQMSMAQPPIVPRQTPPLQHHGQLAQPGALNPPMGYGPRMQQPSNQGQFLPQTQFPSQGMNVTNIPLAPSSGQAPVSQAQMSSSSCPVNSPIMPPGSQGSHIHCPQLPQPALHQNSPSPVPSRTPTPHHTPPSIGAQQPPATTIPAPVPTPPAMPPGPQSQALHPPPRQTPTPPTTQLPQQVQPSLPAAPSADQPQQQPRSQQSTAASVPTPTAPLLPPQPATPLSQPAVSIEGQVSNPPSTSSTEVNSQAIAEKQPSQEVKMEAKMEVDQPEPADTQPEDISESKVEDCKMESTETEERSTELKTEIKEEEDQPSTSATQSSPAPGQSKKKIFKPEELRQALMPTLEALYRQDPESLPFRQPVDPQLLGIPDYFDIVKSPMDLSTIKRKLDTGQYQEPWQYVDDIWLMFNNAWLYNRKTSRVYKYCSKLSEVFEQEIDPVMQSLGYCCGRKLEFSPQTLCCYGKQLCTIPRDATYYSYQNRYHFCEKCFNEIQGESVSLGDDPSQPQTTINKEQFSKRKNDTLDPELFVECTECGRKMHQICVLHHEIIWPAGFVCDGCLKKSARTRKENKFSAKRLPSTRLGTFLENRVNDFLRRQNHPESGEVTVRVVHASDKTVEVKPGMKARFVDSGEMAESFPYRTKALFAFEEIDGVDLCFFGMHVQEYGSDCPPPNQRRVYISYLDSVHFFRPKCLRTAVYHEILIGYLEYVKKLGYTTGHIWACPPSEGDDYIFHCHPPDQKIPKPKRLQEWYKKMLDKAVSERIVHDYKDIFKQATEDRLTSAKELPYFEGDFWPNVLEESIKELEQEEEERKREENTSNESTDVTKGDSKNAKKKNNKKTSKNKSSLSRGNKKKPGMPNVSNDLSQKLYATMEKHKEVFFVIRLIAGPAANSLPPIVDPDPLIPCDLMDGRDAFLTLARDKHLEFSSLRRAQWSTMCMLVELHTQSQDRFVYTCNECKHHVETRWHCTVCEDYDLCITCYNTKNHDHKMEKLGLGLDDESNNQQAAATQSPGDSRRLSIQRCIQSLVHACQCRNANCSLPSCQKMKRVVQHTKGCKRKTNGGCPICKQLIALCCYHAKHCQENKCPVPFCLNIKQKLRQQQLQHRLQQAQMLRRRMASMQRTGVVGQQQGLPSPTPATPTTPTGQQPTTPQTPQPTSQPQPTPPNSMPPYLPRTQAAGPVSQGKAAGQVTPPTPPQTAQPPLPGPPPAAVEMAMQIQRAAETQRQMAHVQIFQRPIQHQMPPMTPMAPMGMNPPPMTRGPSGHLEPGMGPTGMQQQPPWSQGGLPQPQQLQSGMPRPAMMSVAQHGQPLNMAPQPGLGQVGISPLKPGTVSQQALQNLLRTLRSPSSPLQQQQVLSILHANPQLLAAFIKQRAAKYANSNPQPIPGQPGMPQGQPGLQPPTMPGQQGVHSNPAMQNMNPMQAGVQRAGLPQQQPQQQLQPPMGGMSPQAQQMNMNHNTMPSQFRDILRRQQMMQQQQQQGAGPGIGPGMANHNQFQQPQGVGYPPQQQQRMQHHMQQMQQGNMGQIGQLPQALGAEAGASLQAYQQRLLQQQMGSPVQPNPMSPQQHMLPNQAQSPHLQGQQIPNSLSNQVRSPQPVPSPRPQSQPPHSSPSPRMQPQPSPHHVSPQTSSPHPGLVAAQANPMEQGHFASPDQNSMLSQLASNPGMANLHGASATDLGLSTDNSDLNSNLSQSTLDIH
Sequence of CREB-binding protein/Histone acetyltransferase p300 (Homo sapiens) (Q92793 whole entry, looked up): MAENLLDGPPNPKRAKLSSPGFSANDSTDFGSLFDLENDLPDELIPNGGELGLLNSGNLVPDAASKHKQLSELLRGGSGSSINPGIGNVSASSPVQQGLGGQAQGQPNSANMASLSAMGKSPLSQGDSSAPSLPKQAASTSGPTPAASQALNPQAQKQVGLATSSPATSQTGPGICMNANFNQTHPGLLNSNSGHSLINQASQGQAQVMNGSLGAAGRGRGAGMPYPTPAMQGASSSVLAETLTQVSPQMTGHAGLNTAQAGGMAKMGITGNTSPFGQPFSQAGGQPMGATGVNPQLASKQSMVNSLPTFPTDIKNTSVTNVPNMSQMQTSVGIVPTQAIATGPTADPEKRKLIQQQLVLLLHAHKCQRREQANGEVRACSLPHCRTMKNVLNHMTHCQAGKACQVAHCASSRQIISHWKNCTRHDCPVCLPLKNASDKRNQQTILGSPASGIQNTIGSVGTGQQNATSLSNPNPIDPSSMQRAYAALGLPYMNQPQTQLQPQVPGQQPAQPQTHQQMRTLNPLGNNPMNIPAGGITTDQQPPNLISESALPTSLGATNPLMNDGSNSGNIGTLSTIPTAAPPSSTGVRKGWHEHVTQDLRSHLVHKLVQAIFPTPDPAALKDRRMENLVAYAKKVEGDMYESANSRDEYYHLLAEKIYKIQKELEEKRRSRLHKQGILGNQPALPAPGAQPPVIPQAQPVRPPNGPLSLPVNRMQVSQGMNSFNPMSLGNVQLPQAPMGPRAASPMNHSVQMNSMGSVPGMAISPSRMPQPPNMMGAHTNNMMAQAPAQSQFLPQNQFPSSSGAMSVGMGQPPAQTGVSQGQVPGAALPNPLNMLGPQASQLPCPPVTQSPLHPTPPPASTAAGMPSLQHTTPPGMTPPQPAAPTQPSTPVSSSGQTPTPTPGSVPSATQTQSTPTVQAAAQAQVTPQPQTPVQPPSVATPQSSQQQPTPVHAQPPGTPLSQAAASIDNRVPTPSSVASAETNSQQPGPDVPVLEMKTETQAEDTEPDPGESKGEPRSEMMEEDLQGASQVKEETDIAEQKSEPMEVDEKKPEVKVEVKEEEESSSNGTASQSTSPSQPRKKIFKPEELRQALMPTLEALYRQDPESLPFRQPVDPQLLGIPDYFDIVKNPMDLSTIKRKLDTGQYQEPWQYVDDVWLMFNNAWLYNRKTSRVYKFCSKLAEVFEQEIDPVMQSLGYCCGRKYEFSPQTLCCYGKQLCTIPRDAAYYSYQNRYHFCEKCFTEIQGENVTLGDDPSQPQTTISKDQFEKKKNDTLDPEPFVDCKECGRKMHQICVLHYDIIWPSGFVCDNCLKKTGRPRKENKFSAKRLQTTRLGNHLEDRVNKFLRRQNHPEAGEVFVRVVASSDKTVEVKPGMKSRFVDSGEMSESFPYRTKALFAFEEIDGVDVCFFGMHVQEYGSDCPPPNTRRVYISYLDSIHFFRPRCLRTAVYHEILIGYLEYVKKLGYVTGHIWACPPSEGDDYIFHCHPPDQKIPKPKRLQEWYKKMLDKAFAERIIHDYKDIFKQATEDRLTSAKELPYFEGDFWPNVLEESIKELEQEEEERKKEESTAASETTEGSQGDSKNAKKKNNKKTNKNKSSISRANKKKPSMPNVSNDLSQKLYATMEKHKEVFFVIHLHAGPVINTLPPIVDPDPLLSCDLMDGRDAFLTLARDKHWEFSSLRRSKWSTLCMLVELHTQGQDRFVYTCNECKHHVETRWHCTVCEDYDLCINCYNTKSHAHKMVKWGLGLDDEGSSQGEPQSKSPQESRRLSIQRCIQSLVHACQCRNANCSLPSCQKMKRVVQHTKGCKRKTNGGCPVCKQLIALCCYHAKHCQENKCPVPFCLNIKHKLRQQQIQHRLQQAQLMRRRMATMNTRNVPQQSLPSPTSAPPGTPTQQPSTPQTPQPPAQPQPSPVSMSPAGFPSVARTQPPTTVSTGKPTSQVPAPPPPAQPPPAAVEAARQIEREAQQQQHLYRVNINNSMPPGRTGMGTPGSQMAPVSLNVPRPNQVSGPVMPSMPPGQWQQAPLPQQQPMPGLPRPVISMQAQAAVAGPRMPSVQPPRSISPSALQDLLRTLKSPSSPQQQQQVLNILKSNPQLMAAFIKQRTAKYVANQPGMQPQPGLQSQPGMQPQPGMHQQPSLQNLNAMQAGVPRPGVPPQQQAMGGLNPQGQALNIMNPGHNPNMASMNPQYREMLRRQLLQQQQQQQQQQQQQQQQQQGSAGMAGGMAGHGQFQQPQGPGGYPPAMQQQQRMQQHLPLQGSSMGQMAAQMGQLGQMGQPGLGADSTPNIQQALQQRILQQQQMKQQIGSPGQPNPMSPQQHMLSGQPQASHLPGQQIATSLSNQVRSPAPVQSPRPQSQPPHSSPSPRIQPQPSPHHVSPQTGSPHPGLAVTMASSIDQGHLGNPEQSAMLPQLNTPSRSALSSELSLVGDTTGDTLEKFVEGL
How it was run: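 Primary mouse hepatocytes in 100 μM 8-Br-cAMP treated with 3 μM compound and 10 μg/ml cycloheximide for the indicated times. Endogenous FOXO1 immunoblotted; band intensity quantified. Three independent experiments.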

For CNC(=O)Nc1ccc2c(c1)CCS21OC(=O)N(CC(=O)N(Cc2ccc(F)cc2)[C@@H](C)C(F)(F)F)C1=O (stereo not given in full), the Activity (Mus musculus [1]) was “Active”, the inhibition (Mus musculus [2]) was “Active” and the inhibition (Mus musculus [3]) was “Active”. For the same compound, the inhibition (Mus musculus [4]) was “Active”, the inhibition (Mus musculus [5]) was “Active” and the inhibition (Mus musculus [6]) was “inactive”. The inhibition (Mus musculus [7]) was “Active”, the inhibition (Mus musculus [8]) was “Active” and the inhibition (Mus musculus [9]) was “Active”. For the same compound, the inhibition (Mus musculus [10]) was “Active”, the inhibition (Adipocyte [11]) was “Active” and the inhibition (Adipocyte [12]) was “Active”. For the same compound, the inhibition (Adipocyte [13]) was “Active”, the inhibition (Mus musculus [14]) was “Active” and the inhibition (Hepatocyte [15]) was “Active”. The inhibition (Hepatocyte [16]) was “Active”, the inhibition (HepG2) was “inactive” and the inhibition (Hepatocyte [17]) was “inactive”. For the same compound, the inhibition (Mus musculus [18]) was “Active” and the inhibition [19] was “Active”.
